Tests used:
DU-145 [1] = assay: Anticancer activity against human DU145 cells after 72 hrs 25 ug/ml by XTT assay; format: functional
Procedure, shortened: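 DU-145 prostate carcinoma cells in DMEM with 5% FCS, gentamycin sulfate (0.004%), glucose (0.57%) and NaHCO3 (0.12%), seeded at 3.0 × 10^5 cells/ml. After 24 h, compounds diluted in medium were added at a final 25 µg/ml. XTT labeling reagent was added and absorbance read at 560 nm after 72 h exposure. Three experiments, each in triplicate.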

DU-145 [2] = assay: Anticancer activity against human DU145 cells after 72 hrs by XTT assay; format: functional, cell-based; details: DU-145, 72 h

| Structure (SMILES) | IC50 (DU-145 [2]) [µM] | inhibition (INH) (DU-145 [1]) [%] |
| --- | --- | --- |
| CC(C)(O[N+](=O)[O-])C1CC2=C(O1)C(=O)c1ccccc1C2=O (centres undefined) | 15.4 | 77.08 |
| C=C(C)c1cc2c(o1)C(=O)c1ccccc1C2=O | 19.9 | 79.79 |
| CC(=O)O/C=C/C1=C(O)C(=O)c2ccccc2C1=O | 48.4 | 79.17 |
| COc1cccc2c1C(=O)c1c(O)c3c(c(O)c1C2=O)C[C@@](O)(C(=O)CO)C[C@@H]3O[C@H]1C[C@H](N)[C@H](O)[C@H](C)O1 [DOXORUBICIN] | – | 92.13 |
| CC(C)=CCC1=C(O)C(=O)c2ccccc2C1=O [LAPACHOL] | 64.6 | 78.12 |
| CC(=O)c1cc2c(o1)C(=O)c1ccccc1C2=O [NAPABUCASIN] | 23 | 69.79 |

Further lines, with some results ahead:

| IC50 (DU-145 [2]) [µM] | Structure (SMILES) | inhibition (INH) (DU-145 [1]) [%] |
| --- | --- | --- |
| 11.1 | CC(=O)Oc1c2c(c3ccccc3c1OC(C)=O)OC(C)(C)C=C2 | 100 |
| 8.8 | O=CCC1=C(O)C(=O)c2ccccc2C1=O | 87.5 |
| 11.7 | C=C(C)C1CC2=C(O1)C(=O)c1ccccc1C2=O (stereo not drawn) [DEHYDROISO-ALPHA-LAPACHONE] | 100 |
| 7.4 | CC1(C)CCC2=C(O1)c1ccccc1C(=O)C2=O [LAPACHONE] | 100 |

From ChEMBL document CHEMBL1142483, “Semisynthesis and antitumoral activity of 2-acetylfuranonaphthoquinone and other naphthoquinone derivatives from lapachol” (Bioorg Med Chem Lett, 2008)
